This test is described as follows: 3-T MRI of gadofluorine M uptake in atherosclerotic-like lesions. Type of test: in vivo, rabbit. As to conditions: T1-weighted MRI 1 h after i.v. 0.5 μmol/kg. The method, boiled down:
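Rabbits had right femoral artery injury by air desiccation, then balloon angioplasty. The contralateral uninjured femoral artery served as control. Rabbits were imaged at 4–6 wk post-desiccation (n = 9), 3 wk post-angioplasty (n = 6) and 4 wk later (n = 4). 3-T T1-weighted turbo-spin-echo imaging (TR/TE 600/12 ms) was run 1 h after i.v. non-receptor-specific plaque-targeting contrast agent.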

For `CC(C(=O)NCC(=O)NCCCC[C@H](NC(=O)CO[C@H]1O[C@H](CO)[C@@H](O)[C@H](O)[C@@H]1O)C(=O)N1CCN(S(=O)(=O)C(F)(F)C(F)(F)C(F)(F)C(F)(F)C(F)(F)C(F)(F)C(F)(F)C(F)(F)F)CC1)N1CCN(CC(=O)O)CCN(CC(=O)O)CCN(CC(=O)O)CC1` (some centres unmarked) [gadofluorine M], the “MRI uptake in control arteries” value is on record as “no gadofluorine M uptake”. In addition, the “MRI signal / uptake in injured vessels” value (all rabbits at all TPs) was “increased signal”.

Values taken from article PMC4410353 (Journal of nuclear medicine : official publication, Society …, 2009).
